Test results taken from ChEMBL document CHEMBL1275251, “Mutant selection window and characterization of allelic diversity for ciprofloxacin-resistant mutants of Rhodococcus equi” (Antimicrob Agents Chemother, 2010).
In brackets after ≈: the same amount, converted by molar mass. Activity calls are given as the source filed them. The rule behind the calls is not given here.

What was measured:
Prescottella equi [1] = assay: Antibacterial activity against Rhodococcus equi ATCC 6939T harboring GyrA Ser83Ile mutation selected on 16 ug/ml of compound treated culture by broth microdilution method; assay type: functional; settings: Rhodococcus (subgen. Prescottella) equi
Procedure, shortened: (§1)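 Mutants were selected by plating at least 1 × 10^10 cells, grown 48 h at 35°C in brain heart infusion broth, on ciprofloxacin-containing Columbia blood agar base for 4 days at 35°C. Each was confirmed by two passages at the selecting concentration and one drug-free passage. MIC was then read by broth microdilution in cation-supplemented Mueller-Hinton broth per CLSI M24-A. Each experiment was done twice.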

Prescottella equi [2] = assay: Antibacterial activity against Rhodococcus equi ATCC 6939T harboring GyrA Ser83Ile mutation selected on 12 ug/ml of compound treated culture by broth microdilution method; assay type: functional; settings: Rhodococcus (subgen. Prescottella) equi; procedure, shortened: as §1
Prescottella equi [3] = assay: Antibacterial activity against Rhodococcus equi ATCC 6939T selected on 4 ug/ml of compound treated culture by broth microdilution method; assay type: functional; settings: Rhodococcus (subgen. Prescottella) equi; procedure, shortened: as §1
Prescottella equi [4] = assay: Antibacterial activity against Rhodococcus equi W5234 harboring GyrA Asp87Gly mutation selected on 6 ug/ml of compound treated culture by broth microdilution method; assay type: functional; settings: Rhodococcus (subgen. Prescottella) equi; procedure, shortened: as §1
Prescottella equi [5] = assay: Antibacterial activity against Rhodococcus equi W5234 harboring GyrA Ser83Arg mutation selected on 2 ug/ml of compound treated culture by broth microdilution method; assay type: functional; settings: Rhodococcus (subgen. Prescottella) equi; procedure, shortened: as §1
Prescottella equi [6] = assay: Antibacterial activity against Rhodococcus equi W5234 harboring GyrA Ser83Arg mutation selected on 6 ug/ml of compound treated culture by broth microdilution method; assay type: functional; settings: Rhodococcus (subgen. Prescottella) equi; procedure, shortened: as §1
Prescottella equi [7] = assay: Antibacterial activity against Rhodococcus equi ATCC 6939T harboring GyrA Asp87Asn mutation selected on 4 ug/ml of compound treated culture by broth microdilution method; assay type: functional, organism-based; procedure, shortened: as §1
Prescottella equi [8] = assay: Antibacterial activity against Rhodococcus equi ATCC 6939T harboring GyrA Asp87Gly mutation selected on 6 ug/ml of compound treated culture by broth microdilution method; assay type: functional; settings: Rhodococcus (subgen. Prescottella) equi; procedure, shortened: as §1
Prescottella equi [9] = assay: Antibacterial activity against Rhodococcus equi ATCC 6939T harboring GyrA Ser83Arg mutation selected on 8 ug/ml of compound treated culture by broth microdilution method; assay type: functional; settings: Rhodococcus (subgen. Prescottella) equi; procedure, shortened: as §1
Prescottella equi [10] = assay: Antibacterial activity against Rhodococcus equi W5234 harboring GyrA Asp87Asn mutation selected on 8 ug/ml of compound treated culture by broth microdilution method; assay type: functional, organism-based; procedure, shortened: as §1
Prescottella equi [11] = assay: Antibacterial activity against Rhodococcus equi W5234 harboring GyrB Asn464Asp mutation selected on 1 ug/ml of compound treated culture by broth microdilution method; assay type: functional; settings: Rhodococcus (subgen. Prescottella) equi; procedure, shortened: as §1
Prescottella equi [12] = assay: Antibacterial activity against Rhodococcus equi W5234 harboring GyrA Ser83Arg mutation selected on 12 ug/ml of compound treated culture by broth microdilution method; assay type: functional; settings: Rhodococcus (subgen. Prescottella) equi; procedure, shortened: as §1
Prescottella equi [13] = assay: Antibacterial activity against Rhodococcus equi ATCC 6939T isolated from lung abscess of horse; assay type: functional; settings: Rhodococcus (subgen. Prescottella) equi
Procedure, shortened: (§2)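 Cells grown 48 h at 35°C with shaking in brain heart infusion broth, then resuspended. MIC by broth microdilution in cation-supplemented Mueller-Hinton broth per CLSI M24-A. For MIC99 and MPC, ≥1 × 10^10 cells were plated on Columbia blood agar base containing a range of ciprofloxacin concentrations and incubated 4 days at 35°C. Resistant-colony fraction relative to CFU on drug-free plates was plotted against concentration. Run twice.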

Prescottella equi [14] = assay: Antibacterial activity against Rhodococcus equi W5234 harboring GyrA Ser83Ile mutation selected on 16 ug/ml of compound treated culture by broth microdilution method; assay type: functional, organism-based; procedure, shortened: as §1
Prescottella equi [15] = assay: Antibacterial activity against Rhodococcus equi W5234 isolated from HIV-positive patient; assay type: functional; settings: Rhodococcus (subgen. Prescottella) equi; procedure, shortened: as §2
Prescottella equi [16] = assay: Antibacterial activity against Rhodococcus equi W5234 harboring GyrA Ser83Ile mutation selected on 8 ug/ml of compound treated culture by broth microdilution method; assay type: functional; settings: Rhodococcus (subgen. Prescottella) equi; procedure, shortened: as §1
Prescottella equi [17] = assay: Antibacterial activity against Rhodococcus equi ATCC 6939T harboring GyrA Ser83Arg mutation selected on 4 ug/ml of compound treated culture by broth microdilution method; assay type: functional, organism-based; procedure, shortened: as §1
Prescottella equi [18] = assay: Antibacterial activity against Rhodococcus equi W5234 harboring GyrA Asp87His mutation selected on 6 ug/ml of compound treated culture by broth microdilution method; assay type: functional; settings: Rhodococcus (subgen. Prescottella) equi; procedure, shortened: as §1
Prescottella equi [19] = assay: Antibacterial activity against Rhodococcus equi ATCC 6939T harboring GyrA Ser83Arg mutation selected on 12 ug/ml of compound treated culture by broth microdilution method; assay type: functional; settings: Rhodococcus (subgen. Prescottella) equi; procedure, shortened: as §1
Prescottella equi [20] = assay: Antibacterial activity against Rhodococcus equi W5234 harboring GyrA Asp87Gly mutation selected on 4 ug/ml of compound treated culture by broth microdilution method; assay type: functional, organism-based; procedure, shortened: as §1
Prescottella equi [21] = assay: Antibacterial activity against Rhodococcus equi W5234 harboring GyrA Asp87Gly mutation selected on 8 ug/ml of compound treated culture by broth microdilution method; assay type: functional, organism-based; procedure, shortened: as §1
Prescottella equi [22] = assay: Antibacterial activity against Rhodococcus equi W5234 selected on 8 ug/ml of compound treated culture by broth microdilution method; assay type: functional; settings: Rhodococcus (subgen. Prescottella) equi; procedure, shortened: as §1
Prescottella equi [23] = assay: Antibacterial activity against Rhodococcus equi ATCC 6939T harboring GyrA Ser83Arg mutation selected on 2 ug/ml of compound treated culture by broth microdilution method; assay type: functional, organism-based; procedure, shortened: as §1
Prescottella equi [24] = assay: Antibacterial activity against Rhodococcus equi ATCC 6939T harboring GyrA Gly81Cys mutation selected on 4 ug/ml of compound treated culture by broth microdilution method; assay type: functional; settings: Rhodococcus (subgen. Prescottella) equi; procedure, shortened: as §1
Prescottella equi [25] = assay: Antibacterial activity against Rhodococcus equi ATCC 6939T selected on 1 ug/ml of compound treated culture by broth microdilution method; assay type: functional; settings: Rhodococcus (subgen. Prescottella) equi; procedure, shortened: as §1

For O=C(O)c1cn(C2CC2)c2cc(N3CCNCC3)c(F)cc2c1=O [CIPROFLOXACIN], the MIC (Prescottella equi [1]) was 64 µg/mL (≈ 193 µM), the MIC (Prescottella equi [2]) was 128 µg/mL (≈ 386 µM) and the MIC (Prescottella equi [3]) was 4 µg/mL (≈ 12.1 µM). For the same compound, the MIC (Prescottella equi [4]) was 16 µg/mL (≈ 48.3 µM), the MIC (Prescottella equi [5]) was 8 µg/mL (≈ 24.1 µM) and the MIC (Prescottella equi [6]) was 32 µg/mL (≈ 96.6 µM). The MIC (Prescottella equi [7]) was “inactive”, the MIC (Prescottella equi [8]) was 16 µg/mL (≈ 48.3 µM) and the MIC (Prescottella equi [9]) was 64 µg/mL (≈ 193 µM). For the same compound, the MIC (Prescottella equi [10]) was “inactive”, the MIC (Prescottella equi [11]) was 4 µg/mL (≈ 12.1 µM) and the MIC (Prescottella equi [12]) was 64 µg/mL (≈ 193 µM). The MIC99 (Prescottella equi [13]) was 0.42 µg/mL (≈ 1.27 µM), the MIC (Prescottella equi [14]) was “inactive” and the MIC (Prescottella equi [15]) was 0.5 µg/mL (≈ 1.51 µM). For the same compound, the MIC (Prescottella equi [16]) was 32 µg/mL (≈ 96.6 µM), the MIC (Prescottella equi [17]) was “inactive” and the MIC (Prescottella equi [18]) was 16 µg/mL (≈ 48.3 µM). The MIC (Prescottella equi [19]) was 128 µg/mL (≈ 386 µM), the MIC (Prescottella equi [20]) was “inactive” and the MIC (Prescottella equi [21]) was “inactive”. For the same compound, the MIC (Prescottella equi [22]) was 16 µg/mL (≈ 48.3 µM), the MIC (Prescottella equi [23]) was “inactive” and the MIC (Prescottella equi [24]) was 8 µg/mL (≈ 24.1 µM). It also gave an MIC (Prescottella equi [25]) of 1 µg/mL (≈ 3.02 µM).
